In PubChem BioAssay AID624467 (The Scripps Research Institute Molecular Screening Center, 2012) one finds activation data, which are given here for 89 molecules.

SMILES strings stand for the structures. “And” between values parts separate entries of the source, which are not always exact repeats. Equal entries are not always repeated. Out of some 360,000 compounds screened, about 3,600 (1%) were called active.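 Rule for the calls: active = activation above the mean activation of all test compounds in the run plus 3 SD (cut at about 38% in these data); inactive = the rest.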 Only a selection was taken, and actives are over-represented in it overall.

Sequence of Trace amine-associated receptor 1 (Homo sapiens) (Q96RJ0 whole entry, looked up): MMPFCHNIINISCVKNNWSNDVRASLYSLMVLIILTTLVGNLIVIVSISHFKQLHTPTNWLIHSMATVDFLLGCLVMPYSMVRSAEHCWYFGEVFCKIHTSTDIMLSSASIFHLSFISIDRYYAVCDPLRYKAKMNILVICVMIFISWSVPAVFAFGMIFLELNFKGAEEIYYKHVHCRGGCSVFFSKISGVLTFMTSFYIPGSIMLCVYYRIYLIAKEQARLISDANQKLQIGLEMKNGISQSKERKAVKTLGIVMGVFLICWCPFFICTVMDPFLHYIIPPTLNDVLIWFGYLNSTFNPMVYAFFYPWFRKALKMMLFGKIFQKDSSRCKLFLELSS

The assay concerns the target Trace amine-associated receptor 1 (Homo sapiens) (UniProt Q96RJ0). The assay can be described thus: human TAAR1 agonists, primary screen, Fluo-8 calcium fluorescence, CHO RD-HGA16 cells (AID 624467). The note with it: CHO RD-HGA16 TAAR1, Fluo-8 calcium fluorescence; at 3 µM; stronger effect = higher value; vehicle wells 0%, saturating PEA agonist 100%. The essentials:
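Signal – calcium-sensitive Fluo-8 signal, excitation 470-495, emission 515-575 nm · System – RD-HGA16 (CHO) cells co-expressing Gα16 and hTAAR1 · Incubation – 17-24 h seeding, 75 min 37 °C dye, 30 min RT · Compound dosing – 3 µM single concentration · Repeats – no replicates (n 1)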
As for `Cc1ccc(S(=O)(=O)N2CCN(C(=O)CN3C(=O)NC(C)(c4ccc(Cl)cc4)C3=O)CC2)c(C)c1` (centres undefined), the activation was 9.36% (inactive).

With `c1ccc(Nc2nc(N3CCOCC3)c3ccccc3n2)cc1`, the activation is 98.4% (active).

With `CCOc1ccccc1C(=O)N1CCC[C@@H]1C(=O)N1CCC[C@H]1C(=O)NCc1ccccc1`, the activation was -0.21% (inactive).

In the case of `CC1(Oc2ccccc2-c2ccno2)CCN(Cc2ccc(-c3ccccc3)o2)C1` (centres undefined), the activation is 1.77% (inactive).

On to `Nc1cccc2c1C(=O)N(Cc1nnc(-c3ccccc3Br)o1)C2=O`, for which the activation is 75.4% (active).

For the molecule `CCc1nn(CCCN2CCN(c3cccc(Cl)c3)CC2)c(=O)n1CCOc1ccccc1`, the activation was 5.08% (inactive) and 3.96% (inactive).

As to `C[N+](C)(C)CCNC(=O)c1c[nH]c2ccccc12`, the activation was 3.46% (inactive).

In the case of `O=C(CSc1nc(-c2ccco2)cc(C(F)(F)F)n1)NCc1cccs1`, the activation was 75.6% (active).

Turning to `CC(=O)NC(=S)NNC(=O)c1ccc(Br)cc1`, the activation was 6.34% (inactive).

Regarding `O=C(NNC(=O)c1cc(-c2ccccc2Cl)nc2ccccc12)c1csc(N2CCOCC2)n1`, the activation is 2.63% (inactive).

On to `Cc1cccc(NC(=O)CN2C(=O)CNC2=O)c1`, for which the activation is 6.24% (inactive).

Regarding `O=C(C[C@@H]1C/C=C\CCC(=O)OC[C@@H]2CCCN2C1=O)NCCO`, the activation is 13.4% (inactive).

For `CCCCOc1ccc(CON(C(C)=O)C(C)=O)cc1Cl`, the activation was -2.24% (inactive).

For the molecule `Cc1cc(N2CCN(C(=O)OC(C)(C)C)C[C@H]2C)ccc1N1CCN(Cc2ccccc2)[C@H](C)C1`, the activation was 0.58% (inactive).

As to `Cc1ccccc1C(=O)N[C@H](C(=O)N1CCC[C@H]1C(=O)NCc1ccccc1)C(C)C`, the activation is 1.24% (inactive).

As for `COc1ccc(C2/C=C\CN(CC(C)C)CC(=O)N2Cc2ccc(F)cc2)cc1` (centres undefined), the activation is -1.75% (inactive).

On to `Cc1ccc2cc(C)c(N3CCC(C)CC3)nc2c1`, for which the activation is 17.1% (inactive).

As for `O=C(O)Cn1cnc2c(NCc3ccccc3)ncnc21`, the activation is 2.25% (inactive).

For the molecule `O=[N+]([O-])c1cc(S(=O)(=O)NCCc2ccccn2)ccc1Cl`, the activation is 68.6% (active).

Take `c1ccc2c(c1)OCC(CNc1ncnc3nc[nH]c13)O2` (centres undefined): the activation was 225% (active).

As for `CCCCOc1ccc(CSC(=N)N)cc1[N+](=O)[O-]`, the activation was 68.2% (active).

For the molecule `COc1ccc(C(CNC(=O)c2cccc(S(=O)(=O)Nc3ccc(Br)cc3)c2)N(C)C)cc1` (centres undefined), the activation was 40.2% (active).

As to `O=c1[nH]c(-c2ccccc2)cn1C1CCN(Cc2ccc(-c3nc4ccc(F)cc4nc3-c3ccccc3)cc2)CC1`, the activation was 2.82% (inactive).

With `COC(=O)C1=C(C)N(Cc2ccc(C(F)(F)F)cc2)C(=NCc2ccccc2)NC1c1ccccc1C(F)(F)F` (centres undefined), the activation was 5.43% (inactive).

`Cc1cccc2cc(CN(Cc3nnnn3Cc3ccccc3)C3CCCC3)c(=O)[nH]c12`: the activation was 12% (inactive).

Take `O=C1CCN(CCc2ccccc2)CCN1CCOc1ccccc1`: the activation is 19.8% (inactive).

For `CCn1cc(CN2CCCC(CNS(=O)(=O)Cc3ccccc3)C2)cn1` (centres undefined), the activation is 0.93% (inactive).

In the case of `CCO[C@H]1OC(C(=O)N2CCOCC2)=C[C@@H](c2ccc3c(c2)OCO3)[C@@H]1CCCO`, the activation was 5.53% (inactive).

On to `COc1cccc(CNc2nc(NCc3cccs3)nc3ccsc23)c1`, for which the activation is 39% (active).

Regarding `CC1CCN(C(=O)CCNC(=O)c2ccccc2)CC1`, the activation is 1.29% (inactive).

Turning to `NC(=O)c1ncn([C@@H]2O[C@H](C(=O)O)[C@@H](O)[C@H]2O)n1`, the activation was 1.97% (inactive).

With `Nc1ncnc2c1ncn2[C@@H]1O[C@H](C(=O)N[C@@H](CCc2ccccc2)C(=O)N2CCCN(Cc3cccs3)CC2)[C@@H](O)[C@H]1O`, the activation was -0.59% (inactive).

As for `Cc1ccc(-c2nnc(SCC(=O)N/N=C/c3cccs3)n2-c2ccc(C)cc2)cc1`, the activation is 2.56% (inactive).

For the molecule `CC(=O)c1cccc(NC(=O)N2CCCC2C(=O)NCCc2ccccc2)c1` (centres undefined), the activation is 4.48% (inactive).

Turning to `O=C(c1noc2c1CCCC2)N1CCc2ccccc2C1`, the activation is 54.6% (active).

With `O=C(NCc1ccc(F)cc1)C1CCC(CNc2c(N3CCOCC3)c(=O)c2=O)CC1` (centres undefined), the activation is 0.31% (inactive).

`CCCNC(=O)CCc1c(C)nc2c(c(C)nn2-c2ccccc2)c1C`: the activation was 1.73% (inactive).

As for `CC(C)[C@H](NC(=O)N1CCn2c1nc1ccccc12)C(=O)NCCc1ccccc1`, the activation is 38.9% (active).

`O=C(Nc1ccc2ccccc2c1)/C(=C\c1ccc2c(c1)OCO2)NC(=O)c1ccco1`: the activation is -0.26% (inactive).

Regarding `COC(=O)[C@]12C[C@H](CC(=O)NCc3cccc(C(F)(F)F)c3)C(=O)N(Cc3ccc4c(c3)OCO4)C1=C[C@H](COCc1ccccc1)O[C@@H]2C`, the activation is 1.6% (inactive).

Consider `Nc1nonc1-n1nnc(C(=O)N/N=C/c2ccc(Cl)cc2)c1-c1ccc2c(c1)OCO2`, for which the activation is 133% (active).

`COc1ccccc1CNS(=O)(=O)c1c(C)[nH]c(C)c1C(=O)N1CCCCC1`: the activation was 0.59% (inactive).

In the case of `COc1ccccc1N1CC(C(=O)Nc2ccc(S(=O)(=O)N3CCOCC3)cc2)CC1=O` (centres undefined), the activation was 1.9% (inactive).

In the case of `COc1ccc(-c2cc(C(F)(F)F)nc(SCCC(=O)NCc3ccco3)n2)cc1`, the activation was 0.17% (inactive).

For the molecule `CCOC(=O)[C@]12CCCC=C1N(CCC1=CCCCC1)C(=O)[C@H](CC(=O)NCCCOC)C2`, the activation was -0.95% (inactive).

Take `Cc1cc(N2CCOCC2)nc2ccc(NC(=S)N3CCN(Cc4ccccc4)CC3)cc12`: the activation is 7.44% (inactive).

`CCN(CC)C(=O)CS(=O)CC(=O)Nc1cc(OCCOC)c(Cl)cc1Cl` (centres undefined): the activation was 5.84% (inactive).

Take `O=C(OCCOc1ccccc1F)c1cc(S(=O)(=O)N2CCOCC2)ccc1F`: the activation was 3.93% (inactive).

As for `Cc1ccnc(NC(=O)C(C)N2C(=O)c3ccccc3C2=O)c1` (centres undefined), the activation is 2.11% (inactive).

For the molecule `COC(=O)Cc1nnn2c1[C@H](C)[C@H](c1ccccc1[N+](=O)[O-])OCC2`, the activation is 1.43% (inactive).

Take `CCOC(=O)C1CSCCS(=O)(=O)N1Cc1ccc(Cl)cc1` (centres undefined): the activation was 1.13% (inactive).

Turning to `CCOC(=O)C1=C(CC)Nc2ccccc2N=C1NC(=O)c1cccc(S(=O)(=O)N2CCCC2)c1`, the activation was 7.96% (inactive).

For the molecule `COc1cc2c(cc1OC)CN(C(C)C(=O)Nc1cccc(S(=O)(=O)N3CCOCC3)c1)CC2` (centres undefined), the activation is 0.59% (inactive).

In the case of `O=C(NC1CCCC1)c1cc(-c2ccccc2)on1`, the activation is 2.47% (inactive).

Take `Cc1cccc(CCNS(=O)(=O)c2ccc3c(c2)NC(=O)CO3)c1`: the activation is 5.47% (inactive).

Consider `Fc1ccc(-n2c(Cc3ccccc3)nnc2SCc2nc(-c3ccc(Cl)cc3)no2)cc1`, for which the activation is 2.7% (inactive).

As to `CC(=O)NC1=NN(C(C)=O)C(C)(c2ccc(Cl)s2)S1` (centres undefined), the activation was 5.71% (inactive).

As to `NS(=O)(=O)c1ccc(NC(=S)N2CCCC2)cc1`, the activation was 0.52% (inactive).

In the case of `CC(C)N(Cc1ccccc1)C(=O)COC(=O)c1ccccc1SCC(=O)N1CCCC1`, the activation was 15.6% (inactive).

`CCC1CCCCN1C(=S)NC(=O)c1ccco1` (centres undefined): the activation is 4.61% (inactive).

As to `COc1ccc(NC(=O)C2C3CCC(O3)C2C(=O)O)cc1OC` (centres undefined), the activation was 2.71% (inactive).

Turning to `COc1ccccc1OC(C)C(=O)Nc1ccc(S(=O)(=O)Nc2nccs2)cc1` (centres undefined), the activation is 3.3% (inactive).

On to `COc1ccc(NC(=O)N(C)C[C@@H]2OCCCC[C@@H](C)Oc3ccc(NC(=O)NC4CCCCC4)cc3C(=O)N([C@H](C)CO)C[C@@H]2C)cc1`, for which the activation is 0.43% (inactive).

For the molecule `Cc1ccc(OCC(=O)Nc2ccc(C(=O)O)cc2NC(=O)COc2ccc(C)c(C)c2)cc1C`, the activation is 3.56% (inactive).

On to `O=C(CN1CCSCC1)N/N=C/c1ccc(Cl)cc1`, for which the activation was 12.7% (inactive).

For `NC[C@H](Cc1ccccc1)NCCc1cc(C(F)(F)F)cc(C(F)(F)F)c1`, the activation is 47.6% (active).

As to `CCc1ccc2oc(-c3ccc(N)cc3)nc2c1`, the activation was 11.3% (inactive).

As to `O=S(=O)(c1cccs1)N1CCCc2nc(-c3ccc(Br)cc3)ccc21`, the activation is 1.37% (inactive).

As for `CCCCCc1c(-c2ccc(OC)c(OC)c2)ncn1CCc1ccccc1OC`, the activation was 60.6% (active).

With `NS(=O)(=O)c1ccc(CCNC(=O)NC2CCCCC2)cc1`, the activation is 1.51% (inactive).

For `CCc1ccc(N2CC(O)=C(c3nc4ccccc4c(=O)[nH]3)C2=N)cc1`, the activation was 7.2% (inactive).

In the case of `N#CC1(NC(=O)COC(=O)CCN=C2NS(=O)(=O)c3ccccc32)CCCCC1`, the activation was 1.14% (inactive).

Turning to `Cc1ccc2c(c1)NCC(C(=O)NC1CCC(C)CC1)O2` (centres undefined), the activation was -0.02% (inactive).

`Cc1nnc(NC(=O)Nc2ccc(Cl)c(Cl)c2)s1`: the activation is 42% (active).

As to `Cc1ccc(C(=O)CCC(=O)N(C)CC(=O)Nc2c(Cl)cccc2Cl)cc1`, the activation was -0.39% (inactive).

On to `Nc1cc(=O)n(Cc2ccccc2)c(=O)n1Cc1ccccc1`, for which the activation was 1.88% (inactive).

`CN(C)c1ccc(/C=C2\NC(=S)N(Cc3ccccc3)C2=O)cc1`: the activation was 81.4% (active).

As for `O=C1CCC/C=C/C[C@@H](CC(=O)N(CCO)Cc2ccccc2)C(=O)NC[C@H](c2ccccc2)O1`, the activation is 5.38% (inactive).

`CC[C@H](NC(=O)[C@H](Cc1ccccc1)NC(=O)[C@H]1O[C@@H](n2cnc3c(=O)[nH]c(N)nc32)[C@H](O)[C@@H]1O)c1ccccc1`: the activation was 12.6% (inactive).

Take `N#Cc1ccc(-c2nc3cc(C#N)c(C#N)cc3nc2-c2ccccc2)cc1C#N`: the activation was 2.52% (inactive).

With `C/C(COc1ccccc1)=N\NC(=O)c1nnn(-c2nonc2N)c1-c1ccc(C)cc1`, the activation is 6.16% (inactive).

With `CC(C)c1ccc(NC(=O)Cn2ncc3ccccc32)cc1`, the activation was 1.09% (inactive).

Regarding `CC(=O)NC1C(Oc2ccc(C)cc2)OC2COC(c3ccco3)OC2C1O` (centres undefined), the activation is 1.22% (inactive).

With `CC(=O)C(CC(=O)N1CCCC1)C(=O)Nc1ccc(Cl)cc1` (centres undefined), the activation was 7.47% (inactive).

Take `CCOC(=O)Cc1csc(NC(NC(=O)OCC)(C(F)(F)F)C(F)(F)F)n1`: the activation is 11.4% (inactive).

Take `S=C(Nc1ccc(Br)cc1)NC1CCN(Cc2ccccc2)CC1`: the activation is 63% (active).

With `CN1CCCCC(NC(=O)C(C)(C)C)C1=O` (centres undefined), the activation is 3.02% (inactive).

For `O=C(NCC1CCN(Cc2ccccc2Cl)CC1)Nc1cccc(Cl)c1`, the activation was 2.1% (inactive).

On to `COC(=O)C1=C(C(=O)OC)C2C=C(C(C)C)C1C(=O)C2(C)O` (centres undefined), for which the activation was 1.68% (inactive).
